Assay results from ChEMBL document CHEMBL4689842, “EUbOPEN Chemogenomics Library wave 1” (2021).

Tested on: U2OS
Assay: Multiplex assay against U2OS
Type: toxicity, cell-based
Details: human
Method in brief: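 At seeding, live cells were stained with Hoechst33342, BioTracker Green Microtubule Cytoskeleton Dye, MitoTracker Red and Annexin V Alexa Fluor 680. After compound addition they were imaged on a CQ1 microscope at 37°C and 5% CO2, and CellPathfinder machine-learning gating sorted them into Hoechst high-intensity objects or normal cells, with normal cells further split into healthy, pyknosed or fragmented nuclei and pyknosed cells into mitotic or apoptotic. Tubulin, mitochondrial-mass and membrane-permeability phenotypes are given as per cents of cells with healthy nuclei.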

[1] = 12 h, 0 µM, compound concentration 0 uM, replicate 1
[2] = 12 h, 0 µM, compound concentration 0 uM, replicate 2
[3] = 12 h, 1 µM, compound concentration 1 uM, replicate 1
[4] = 12 h, 1 µM, compound concentration 1 uM, replicate 2
[5] = 24 h, 0 µM, compound concentration 0 uM, replicate 1
[6] = 24 h, 0 µM, compound concentration 0 uM, replicate 2
[7] = 24 h, 1 µM, compound concentration 1 uM, replicate 1
[8] = 24 h, 1 µM, compound concentration 1 uM, replicate 2
[9] = 12 h, 10 µM, compound concentration 10 uM, replicate 1
[10] = 12 h, 10 µM, compound concentration 10 uM, replicate 2
[11] = 24 h, 10 µM, compound concentration 10 uM, replicate 1
[12] = 24 h, 10 µM, compound concentration 10 uM, replicate 2
[13] = 48 h, 1 µM, compound concentration 1 uM, replicate 1
[14] = 48 h, 1 µM, compound concentration 1 uM, replicate 2
[15] = 48 h, 10 µM, compound concentration 10 uM, replicate 1
[16] = 48 h, 10 µM, compound concentration 10 uM, replicate 2

CCNc1cc(N[C@H]2CC[C@H](O)CC2)nc(Nc2ccc3c(ccn3Cc3ccccc3)c2)n1
Population Apoptotic (%) [1]: 37% | Population Fragmented Nuclei (%) [1]: 14% | Population Healthy Nuclei (%) [1]: 59% | Population Hoechst High Intensity Objects (%) [1]: 6% | Population Membrane Permeable-Phenotype (%) [1]: 39% | Population Mitochondria Different-Phenotype (%) [1]: 98% | Population Mitotic Cells (%) [1]: 62% | Population Normal (%) [1]: 93% | Population Pyknosed Nuclei (%) [1]: 25% | Population Tubulin-Different-Phenotype (%) [1]: 100% | Total Cell Count [1]: 243 | Population Apoptotic (%) [2]: 62% | Population Fragmented Nuclei (%) [2]: 20% | Population Healthy Nuclei (%) [2]: 57% | Population Hoechst High Intensity Objects (%) [2]: 7% | Population Membrane Permeable-Phenotype (%) [2]: 69% | Population Mitochondria Different-Phenotype (%) [2]: 100% | Population Mitotic Cells (%) [2]: 37% | Population Normal (%) [2]: 92% | Population Pyknosed Nuclei (%) [2]: 22% | Total Cell Count [2]: 117 | Population Apoptotic (%) [3]: 64% | Population Fragmented Nuclei (%) [3]: 4% | Population Healthy Nuclei (%) [3]: 81% | Population Hoechst High Intensity Objects (%) [3]: 1% | Population Membrane Permeable-Phenotype (%) [3]: 33% | Population Mitochondria Different-Phenotype (%) [3]: 30% | Population Mitotic Cells (%) [3]: 35% | Population Normal (%) [3]: 98% | Population Pyknosed Nuclei (%) [3]: 13% | Population Tubulin-Different-Phenotype (%) [3]: 88% | Total Cell Count [3]: 129 | Population Apoptotic (%) [4]: 42% | Population Fragmented Nuclei (%) [4]: 11% | Population Healthy Nuclei (%) [4]: 75% | Population Hoechst High Intensity Objects (%) [4]: 11% | Population Membrane Permeable-Phenotype (%) [4]: 18% | Population Mitochondria Different-Phenotype (%) [4]: 55% | Population Mitotic Cells (%) [4]: 57% | Population Normal (%) [4]: 88% | Population Tubulin-Different-Phenotype (%) [4]: 76% | Total Cell Count [4]: 120 | Population Apoptotic (%) [5]: 65% | Population Fragmented Nuclei (%) [5]: 14% | Population Healthy Nuclei (%) [5]: 46% | Population Hoechst High Intensity Objects (%) [5]: 4% | Population Membrane Permeable-Phenotype (%) [5]: 83% | Population Mitotic Cells (%) [5]: 34% | Population Normal (%) [5]: 95% | Population Pyknosed Nuclei (%) [5]: 39% | Population Tubulin-Different-Phenotype (%) [5]: 99% | Total Cell Count [5]: 273 | Population Apoptotic (%) [6]: 71% | Population Fragmented Nuclei (%) [6]: 23% | Population Healthy Nuclei (%) [6]: 47% | Population Hoechst High Intensity Objects (%) [6]: 10% | Population Membrane Permeable-Phenotype (%) [6]: 92% | Population Mitochondria Different-Phenotype (%) [6]: 100% | Population Mitotic Cells (%) [6]: 28% | Population Normal (%) [6]: 89% | Population Pyknosed Nuclei (%) [6]: 29% | Population Tubulin-Different-Phenotype (%) [6]: 100% | Total Cell Count [6]: 121 | Population Apoptotic (%) [7]: 33% | Population Fragmented Nuclei (%) [7]: 9% | Population Healthy Nuclei (%) [7]: 77% | Population Hoechst High Intensity Objects (%) [7]: 2% | Population Membrane Permeable-Phenotype (%) [7]: 22% | Population Mitochondria Different-Phenotype (%) [7]: 42% | Population Mitotic Cells (%) [7]: 66% | Population Normal (%) [7]: 97% | Population Pyknosed Nuclei (%) [7]: 12% | Population Tubulin-Different-Phenotype (%) [7]: 69% | Total Cell Count [7]: 167 | Population Apoptotic (%) [8]: 70% | Population Fragmented Nuclei (%) [8]: 14% | Population Healthy Nuclei (%) [8]: 71% | Population Hoechst High Intensity Objects (%) [8]: 9% | Population Membrane Permeable-Phenotype (%) [8]: 23% | Population Mitochondria Different-Phenotype (%) [8]: 53% | Population Mitotic Cells (%) [8]: 29% | Population Normal (%) [8]: 90% | Population Pyknosed Nuclei (%) [8]: 14% | Population Tubulin-Different-Phenotype (%) [8]: 65% | Total Cell Count [8]: 132

O=C(Nc1ccc(-c2ccnc(Nc3ccc(N4CCOCC4)cc3)n2)cc1)[C@@H]1CCCN1
Population Apoptotic (%) [3]: 45% | Population Fragmented Nuclei (%) [3]: 11% | Population Healthy Nuclei (%) [3]: 76% | Population Hoechst High Intensity Objects (%) [3]: 3% | Population Membrane Permeable-Phenotype (%) [3]: 6% | Population Mitochondria Different-Phenotype (%) [3]: 10% | Population Mitotic Cells (%) [3]: 55% | Population Normal (%) [3]: 96% | Population Pyknosed Nuclei (%) [3]: 11% | Population Tubulin-Different-Phenotype (%) [3]: 16% | Total Cell Count [3]: 100 | Population Apoptotic (%) [4]: 33% | Population Fragmented Nuclei (%) [4]: 13% | Population Hoechst High Intensity Objects (%) [4]: 7% | Population Membrane Permeable-Phenotype (%) [4]: 4% | Population Mitotic Cells (%) [4]: 66% | Population Normal (%) [4]: 92% | Population Pyknosed Nuclei (%) [4]: 10% | Population Tubulin-Different-Phenotype (%) [4]: 10% | Total Cell Count [4]: 65 | Population Apoptotic (%) [9]: 62% | Population Fragmented Nuclei (%) [9]: 13% | Population Healthy Nuclei (%) [9]: 66% | Population Hoechst High Intensity Objects (%) [9]: 7% | Population Membrane Permeable-Phenotype (%) [9]: 12% | Population Mitochondria Different-Phenotype (%) [9]: 74% | Population Mitotic Cells (%) [9]: 37% | Population Normal (%) [9]: 92% | Population Pyknosed Nuclei (%) [9]: 20% | Population Tubulin-Different-Phenotype (%) [9]: 97% | Total Cell Count [9]: 176 | Population Apoptotic (%) [10]: 77% | Population Fragmented Nuclei (%) [10]: 7% | Population Healthy Nuclei (%) [10]: 77% | Population Hoechst High Intensity Objects (%) [10]: 5% | Population Membrane Permeable-Phenotype (%) [10]: 8% | Population Mitochondria Different-Phenotype (%) [10]: 28% | Population Mitotic Cells (%) [10]: 22% | Population Normal (%) [10]: 94% | Population Pyknosed Nuclei (%) [10]: 14% | Population Tubulin-Different-Phenotype (%) [10]: 44% | Total Cell Count [10]: 65 | Population Apoptotic (%) [7]: 41% | Population Fragmented Nuclei (%) [7]: 8% | Population Healthy Nuclei (%) [7]: 76% | Population Hoechst High Intensity Objects (%) [7]: 3% | Population Membrane Permeable-Phenotype (%) [7]: 7% | Population Mitochondria Different-Phenotype (%) [7]: 9% | Population Mitotic Cells (%) [7]: 58% | Population Normal (%) [7]: 96% | Population Pyknosed Nuclei (%) [7]: 15% | Population Tubulin-Different-Phenotype (%) [7]: 10% | Total Cell Count [7]: 90 | Population Apoptotic (%) [8]: 60% | Population Fragmented Nuclei (%) [8]: 7% | Population Healthy Nuclei (%) [8]: 85% | Population Hoechst High Intensity Objects (%) [8]: 6% | Population Membrane Permeable-Phenotype (%) [8]: 3% | Population Mitochondria Different-Phenotype (%) [8]: 19% | Population Mitotic Cells (%) [8]: 40% | Population Normal (%) [8]: 93% | Population Pyknosed Nuclei (%) [8]: 7% | Total Cell Count [8]: 63 | Population Apoptotic (%) [11]: 60% | Population Fragmented Nuclei (%) [11]: 12% | Population Healthy Nuclei (%) [11]: 65% | Population Hoechst High Intensity Objects (%) [11]: 7% | Population Membrane Permeable-Phenotype (%) [11]: 17% | Population Mitochondria Different-Phenotype (%) [11]: 80% | Population Mitotic Cells (%) [11]: 39% | Population Normal (%) [11]: 92% | Population Pyknosed Nuclei (%) [11]: 21% | Population Tubulin-Different-Phenotype (%) [11]: 97% | Total Cell Count [11]: 198 | Population Apoptotic (%) [12]: 58% | Population Fragmented Nuclei (%) [12]: 18% | Population Healthy Nuclei (%) [12]: 64% | Population Hoechst High Intensity Objects (%) [12]: 1% | Population Membrane Permeable-Phenotype (%) [12]: 13% | Population Mitochondria Different-Phenotype (%) [12]: 17% | Population Mitotic Cells (%) [12]: 41% | Population Normal (%) [12]: 98% | Population Pyknosed Nuclei (%) [12]: 17% | Population Tubulin-Different-Phenotype (%) [12]: 22% | Total Cell Count [12]: 72 | Population Apoptotic (%) [13]: 36% | Population Fragmented Nuclei (%) [13]: 5% | Population Hoechst High Intensity Objects (%) [13]: 1% | Population Membrane Permeable-Phenotype (%) [13]: 4% | Population Mitochondria Different-Phenotype (%) [13]: 8% | Population Mitotic Cells (%) [13]: 63% | Population Normal (%) [13]: 98% | Population Pyknosed Nuclei (%) [13]: 13% | Population Tubulin-Different-Phenotype (%) [13]: 13% | Total Cell Count [13]: 94 | Population Apoptotic (%) [14]: 0% | Population Fragmented Nuclei (%) [14]: 10% | Population Healthy Nuclei (%) [14]: 80% | Population Hoechst High Intensity Objects (%) [14]: 5% | Population Membrane Permeable-Phenotype (%) [14]: 5% | Population Mitochondria Different-Phenotype (%) [14]: 12% | Population Mitotic Cells (%) [14]: 100% | Population Normal (%) [14]: 94% | Population Pyknosed Nuclei (%) [14]: 9% | Population Tubulin-Different-Phenotype (%) [14]: 16% | Total Cell Count [14]: 61 | Population Apoptotic (%) [15]: 67% | Population Fragmented Nuclei (%) [15]: 24% | Population Healthy Nuclei (%) [15]: 48% | Population Hoechst High Intensity Objects (%) [15]: 6% | Population Membrane Permeable-Phenotype (%) [15]: 18% | Population Mitochondria Different-Phenotype (%) [15]: 53% | Population Mitotic Cells (%) [15]: 32% | Population Normal (%) [15]: 93% | Population Pyknosed Nuclei (%) [15]: 26% | Population Tubulin-Different-Phenotype (%) [15]: 86% | Total Cell Count [15]: 289 | Population Apoptotic (%) [16]: 60% | Population Fragmented Nuclei (%) [16]: 9% | Population Healthy Nuclei (%) [16]: 70% | Population Hoechst High Intensity Objects (%) [16]: 8% | Population Membrane Permeable-Phenotype (%) [16]: 28% | Population Mitochondria Different-Phenotype (%) [16]: 32% | Population Mitotic Cells (%) [16]: 40% | Population Normal (%) [16]: 91% | Population Pyknosed Nuclei (%) [16]: 20% | Population Tubulin-Different-Phenotype (%) [16]: 23% | Total Cell Count [16]: 125
